Tested on: MS2 coat protein
Assay: apparent Kd, MS2 coat protein; higher = weaker binding; RNA-MaP array; FMN 200 µM where present
Outline: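 In 100 mM Tris-HCl pH 7.5, 80 mM KCl, 4 mM MgCl2, BSA, DTT, yeast tRNA and Tween-20, SNAP-549-labelled MS2 coat protein was titrated from 0.7 or 1.5 nM, doubling to 3 µM, over designs transcribed by stalled E. coli RNA polymerase on Illumina sequencing-chip clusters. This was done first without ligand, then with ligand held constant. After green signal was normalised to red-channel RNA signal and control-cluster median Fmax, the apparent Kd was taken as the median of filtered per-cluster binding-curve fits.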

[1] = designed as: OFF switch for flavin mononucleotide, no ligand
[2] = ligand present: flavin mononucleotide, designed as: OFF switch for flavin mononucleotide
[3] = designed as: ON switch for flavin mononucleotide, no ligand
[4] = ligand present: flavin mononucleotide, designed as: ON switch for flavin mononucleotide

Row | Sequence | apparent Kd [1] | apparent Kd [2] | apparent Kd [3] | apparent Kd [4]
1 | CGGUCGAUGUAAGGAUAUCGACUGGAAUACAGUCGAGAAGGUACAUGAGGAUCACCCAUGUAAUCCUAAUAAUAAUAACGACCG | 11.1 nM | 17.4 nM | – | –
2 | ACGCCCUGAGGAUAUCUCAUCCCGCACAUGAGGAUCACCCAUGUUCUCCUCCGGGCUCCGAGAGAAGGCAGGCCCA | 54.7 nM | 95.2 nM | – | –
3 | AAUAAUCAGUAAGGAUAUACUAGCGAUUAGCUUGUAGAAGGUACAGUCUUAUGUAUAACAAAUUAACAUGAGGAUCACCCAUGU | – | – | 9.19 nM | 7.65 nM
4 | AAACAUGUCCGAGGAUAUCUGGAAACACUUUCAAGAGAAGGCGGACAUGAGGAUCACCCAUGUCUCUCCUCAUCAACUACAAAU | 8.71 nM | 49.3 nM | – | –
5 | ACAGCGUGAGGAUAUACAUGAGGAUCACCCAUGUAUGGCAGGUUAUCCUGUCGUAUGUGUAGAAGGCACGCUGU | 60.3 nM | 73.7 nM | – | –
6 | AAGAUGUUAGGAUAUCGAAGGUUGUGGCAGGCGGGAAUUUGCGAGAAGGAACAUGAGGAUCACCCAUGUGAAAU | 22.3 nM | 21.8 nM | – | –
7 | GGAUAGGACAGAGGAUAUACGUGCUAGAGAUACUAGCAAAAUAUCCUCACAUGAGGAUCACCCAUGUAGAAGGCUGUCCUAUCG | 18.1 nM | 79 nM | – | –
8 | AGUUUACAUGAGGAUCACCCAUGUGAGGAUAUGGUUUCGCUGGCCGUAGCCAGUGGAACCAGAAGGCGCGUGAU | 87.6 nM | 164 nM | – | –
9 | GGACGUCCCAUUAACAUGAGGAUCACCCAUGUCAAAAGACAUGAGGAUAUGCUACCUAAUUGGUAGCAGAAGGCAUGGACGUCC | – | – | 878 nM | 85.4 nM
10 | AAUUUACAUGAGGAUCACCCAUGUGAGGAUAUACACACAUGCUUGUUAUUGCGUGUGUGUAGAAGGCGCGUGAU | 97.3 nM | 153 nM | – | –
11 | AAUUUACAGGGAGGAUAUACAUGAGGAUCACCCAUGUAAUCAUAUGAUAUUUUUUUUGUAUGAGUGUAGAAGGCCCAAAUACCA | 11.5 nM | 13 nM | – | –
12 | UAAUCUCAGAUAGGAUAUAUAGGAUAACUUAAGACCGAACAUGAGGAUCACCCAUGUGAUUAUUCGUAGAAGGAUCAAUGACCC | – | – | 119 nM | 119 nM
13 | GUCUCACAUGAGGAUCACCCAUGUGAGGAUAUGGAUUCGCUGGCCGUAGCCAGUGGAUCCAGAAGGCGCGUGAU | 59.1 nM | 58.8 nM | – | –
14 | UUCCUCAAGUAAGGAUAUACCACGGUAUGCUGAGUAGAAGGUACAUGAGGAUCACCCAUGUGCAUCCCACGAUUGCAUUGGUCA | 30.4 nM | 145 nM | – | –
15 | UUUUAACAUGAGGAUCACCCAUGUGAGGAUAUCGUUUUUUUUAUUAAUAUUAAUAAAACGAGAAGGCACAUUUU | 149 nM | 149 nM | – | –
16 | UGUGAGUUGAUGUUAGAUAGGAGAACAUGAGGAUCACCCAUGUAGGAUAUUCAAAGACGAAGAUAGAAGAAGGACAUAGGUUUC | 17.7 nM | 21.5 nM | – | –
17 | AAUUUACAGGGAGGAUAUACAUGAGGAUCACCCAUGUAAUCAUAUGAUAUUUUUUUUGUAUGAGUGUAGAAGGCCCAACUACCA | 10.7 nM | 11 nM | – | –
18 | AUUGAGUGGUCAGGAUAUGUACGGCCUACCGCACAUGAGGAUCACCCAUGUCGCCAAGGAGGACGACAGAAGGGACAACGAAUG | – | – | 43.5 nM | 8.83 nM
19 | GUUCUUCCUGUGAGGAUAUCCAUGUGUCGGUGUGUGGAGAAGGUACAUGAGGAUCACCCAUGUCACCCGCGUUU | 20.8 nM | 22.2 nM | – | –
20 | AGGUCAACCACAGGAUAUGGCUAGCAUAGCUAGCCAGAAGGGUGGUCGUUGCCAUGUACAUACAUGAGGAUCACCCAUGUAUCC | – | – | 179 nM | 54.7 nM
21 | AAAACUGGAGGAUAUACAUGAGGAUCACCCAUGUGUGGGUAUACUGUGUCGGCGUCAGGUAGAAGGCCACAAAA | 108 nM | 88.7 nM | – | –
22 | CAAUUUAUGUCAGGAUAUACAAUACAAUGAUUAGUAGAAGGGAUUAAUACAUGAGGAUCACCCAUGUCAUGUGUCAUAGUAACC | 23.9 nM | 19.4 nM | – | –
23 | GGAUCGUAUGUCAGGAUAUGCCACUGGAUACAGUGGUAGAAGGGACAUGAGGAUCACCCAUGUCCUACCGAUCC | 12.5 nM | 14.4 nM | – | –
24 | UUGGACGUCGUAGGAUAAGUAGGAUAUUCCUACAUGAGGAUCACCCAUGUUGACAUGGAAGAAGGACAGAAGGACGAUGUCCAU | – | – | 96.2 nM | 4.48 nM
25 | AGGUACAUCAUAGGAUAUCGUGUGUAAACAUGAGGAUCACCCAUGUCAUCCGAGAGUAUAUCGACCGAGAAGGGUGAUGUACCU | – | – | 22 nM | 32.5 nM
26 | AAUAACAGAGGAUAUACUAUUUUAUGUGUUUGUUGUUUUGAACAUGAGGAUCACCCAUGUAGAAGGCUGAAUAA | 22.6 nM | 25.6 nM | – | –
27 | GGACGUCACAUUAACAUGAGGAUCACCCAUGUCUCUUGACAUGAGGAUAUGGAUCCUAAUUGGAUCCAGAAGGCAUGGACGUCC | – | – | 1220 nM | 97.2 nM
28 | CCCGGUCGAGCAGGAUAUAGACCGCGUGCAUUUCCCUCAGAUUGAGACAUGAGGAUCACCCAUGUCUAGAAGGGUUCACCGAAA | 5.83 nM | 6.93 nM | – | –

From the EternaBench riboswitch data
